Shown are actives, neighbours in structure and some others; about 2.1% of the full set was active somewhere.
SUMO1-SIM PPI = modulators of human SUMO1-mediated protein-protein interactions | P63165 | SUMO1 binding to a labelled peptide, TR-FRET, 1 h | inhibition, % at 20 µM | 360,000 tested, 0.33% active | AID 602429; in the data active = inhibition above about 37%
Scp-1 inhibitor = inhibitors of human Scp-1 phosphatase. inhibition, % at 20 µM. Q9GZU7. Recombinant Scp1, phosphopeptide, malachite green phosphate absorbance. 340,000 tested, 0.88% active. AID 493091;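 active = inhibition above about 50% at 20 µM, limit read from the data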;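 also: plate controls were DMSO wells with enzyme for no effect and wells lacking enzyme for full effect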
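Times: enzyme reaction 45 min at room temperature, colour 5 min, stabilisation 30 min. Material: SCP-1 catalytic fragment, aa 76-261. Medium: Acidic Tris acetate buffer with magnesium and detergent. Signal: colorimetric free-phosphate detection, absorbance 630 nm. Read-out basis: % inhibition of SCP-1 phosphate liberation. Reagent: Phosphorylated 17-residue peptide substrate.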
STEP block = inhibitors of human striatal-enriched phosphatase STEP; inhibition, % at 20 µM; P54829; AID 588621; 360,000 tested, 0.25% active; recombinant STEP, OMFP fluorogenic substrate, fluorescence;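 active = inhibition at 20 µM, scaled per plate between control wells, above about 37%, limit read from the data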;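 also: 0% = DMSO with enzyme and substrate and 100% = substrate only without enzyme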
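medium = Bis-Tris buffer pH 6.0, 2.5 mM DTT, 0.005% Tween 20 | test system = STEP (striatal-enriched tyrosine phosphatase) enzyme, cell-free | measure = normalized % inhibition | compound dosing = 20 µM, 1% DMSO | also added = 25 µM OMFP | schedule = reaction 20 min, ambient temperature | measured by = fluorescence read at 480 nm ex / 540 nm em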
LMPTP inh = blocks human LMPTP phosphatase; recombinant LMPTP-A, OMFP fluorogenic substrate, fluorescence intensity; 360,000 tested, 0.22% active; P24666; inhibition, % at 20 µM;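 active = compounds that cut the enzyme signal by at least half of the control window in the single-dose screen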;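 also: plate controls were DMSO wells with enzyme plus substrate for no effect and substrate without enzyme for full effect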
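material = LMPTP-A | quantity = 0.625 nM enzyme | reagent = OMFP substrate, 400 µM final | buffer or medium = Bis-Tris pH 6.0, DTT, detergent | detection = endpoint fluorescence intensity from OMFP dephosphorylation | dosing = single 20 µM dose | read-out basis = % inhibition relative to no-enzyme and uninhibited control wells | control set = no-enzyme and uninhibited controls | timing = 50 min at room temperature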
DNMT1 block = blocks human DNA methyltransferase DNMT1 | DNMT1 molecular beacon, Hinp1I cleavage, fluorescence | inhibition (reported as % activation of signal), % at 10 µM | 360,000 tested, 0.83% active | AID 588458; in the data active = inhibition above about 50%
GRK2 inh = inhibitors of human GRK2 displacing RNA aptamer | P25098 | bead flow cytometry, FAM-aptamer displacement from GRK2 | inhibition of aptamer binding, % at 10 µM | 330,000 tested, 0.59% active;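 active = inhibition of aptamer binding above 40%, roughly 3 SD of noise, on plates passing a quality check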;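 also: median bead fluorescence of bound FAM aptamer so fluorescent compounds give negative values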
GRK2 CP1 = confirmation of human GRK2 inhibitors displacing RNA aptamer; shares compounds with GRK2 inh; bead-bound GRK2, FAM-aptamer displacement, flow cytometry; aptamer displacement, % at 10 µM; 2,000 tested, 4% active; AID 504451;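 active = aptamer displacement above 40%, near three times the noise of non-fluorescent compounds, on plates passing quality checks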;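 also: negative values mostly reflect intrinsic compound fluorescence rather than true enhancement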
FAM quench CP1 = counter-screen for GRK2 aptamer inhibitors: fluorescent aptamer quenchers; 2,000 tested, under 10 active; fluorescence response (% of DMSO), % at 10 µM; AID 504580; shares compounds with GRK2 inh; Carboxyfluorescein RNA aptamer on beads, flow cytometry quenching; stronger effect = lower value;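 active = compounds that quench the bead-bound fluorescent RNA probe, cutting fluorescence to under half of the solvent control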;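 also: counterscreen run without GRK2 so only probe quenching by compound is measured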
Starred values were filed as active, the others as inactive; nt = no result given.

SMILES | SUMO1-SIM PPI | Scp-1 inhibitor | STEP block | LMPTP inh | DNMT1 block | GRK2 inh | GRK2 CP1 | FAM quench CP1
Cc1noc(/C=C/N(C)C)c1S(=O)(=O)N1CCCC(C(=O)NCc2ccc(Cl)cc2)C1 (stereo not given) | 3 | -3 | -5 | 0 | -3 | 2 | nt | nt
O=S(=O)(NCCCc1ccccc1)c1ccccc1 | 3 | -16 | 2 | -2 | 0 | 0 | nt | nt
CN(C)c1cccc(CNC(=O)c2ccc3sc([C@@H]4O[C@H](CO)[C@H](O)[C@H](O)[C@H]4O)nc3c2)c1 | 33 | nt | 0 | -2 | 7 | nt | nt | nt
CCOC(=O)C1=C(C)Nc2nc(SCc3cccnc3)nn2C1c1ccc(OC)cc1 (stereo not given) | 5 | -8 | 0 | 0 | 1 | 55* | 2 | 100
COc1ccc(-n2ncc3c(SCC(=O)N4CCN(c5ccccc5OC)CC4)ncnc32)cc1 | -2 | -1 | -1 | 2 | -1 | 0 | nt | nt
Cc1cccc(N(CC(N)=O)S(C)(=O)=O)c1C | 2 | -3 | 0 | -2 | -1 | 23 | 2 | 97
CN(Cc1ccccc1)c1ccc(N2C(=O)CCCC2=O)cc1[N+](=O)[O-] | -18 | 0 | 3 | 0 | 2 | 0 | nt | nt
Nc1ccc(Nc2ccc([N+](=O)[O-])cc2[N+](=O)[O-])cc1 | -30 | 6 | -3 | 2 | 23 | 84* | 2 | 92
COc1ccccc1OCC(=O)Nc1ccncc1 | 5 | -6 | 0 | -3 | 1 | 0 | nt | nt
Cc1ccc(C)c(NC(=S)NC(=O)c2cncc(Br)c2)c1 | -12 | -3 | 2 | 0 | 2 | 79* | -2 | 96
COc1ccc2cc(CCN3C(=O)c4ccccc4C3=O)c(=O)[nH]c2c1 | -22 | -6 | -2 | 0 | 1 | 0 | nt | nt
CCCCCCCCC(c1nc2ccccc2[nH]1)N1CCN=C(c2ccccc2)C1=O (stereo not given) | 2 | nt | 3 | 3 | -9 | nt | nt | nt
CCOC(=O)c1nn(-c2ccc(C)cc2)c(=O)cc1OCC(=O)Nc1cccc(OC)c1 | 4 | -6 | -1 | 0 | 1 | 1 | nt | nt
Cc1nn(CCCC(=O)NC2CCC(C)CC2)c(=O)c2nn(-c3ccccc3)c(C)c12 (stereo not given) | 4 | -2 | -2 | 0 | -1 | 2 | nt | nt
COc1cccc(NC(=O)C(OC(=O)c2ccc([N+](=O)[O-])o2)c2ccccc2)c1 (stereo not given) | -4 | -13 | 0 | 0 | -21 | 3 | nt | nt
CCc1ccc(NC(=O)CSc2nc(=O)n(CCCN(C)C)c3c2CCC3)cc1 | -3 | -6 | 2 | 0 | 0 | 0 | nt | nt
CCOC(=O)[C@]12CCC=C1N(Cc1cccc3ccccc13)C(=O)[C@H](CC(=O)NCCC(C)C)C2 | 1 | nt | nt | 3 | nt | nt | nt | nt
COc1cc(NC(=O)C2CCCO2)c(C(=O)O)cc1OC (stereo not given) | 4 | 0 | -2 | -1 | -1 | 38 | 0 | 99
COc1ccccc1OCC(=O)Nc1cc(NC(=O)COc2ccccc2OC)cc(C(=O)O)c1 | 11 | -10 | 1 | 0 | -6 | 1 | nt | nt
CC(C)Oc1ccc(CNCC2(O)CCOC(C)(C)C2)cc1 (stereo not given) | -1 | -2 | -1 | 0 | -1 | 57* | -2 | 101
O=C(CN1CCN(S(=O)(=O)c2ccc(F)cc2)CC1)Nc1ccc(Cl)cn1 | 4 | -2 | 1 | 0 | 6 | 8 | nt | nt
COc1cc(C#N)ccc1OC(=O)C1CCN(C(=O)c2ccc(F)cc2)CC1 | -2 | -7 | -3 | 0 | 7 | 2 | nt | nt
Cc1ccc(NC(=O)CSC2=C(C#N)C(c3ccco3)C3=C(CCCC3=O)N2)cc1 (stereo not given) | -9 | -11 | -4 | 2 | -4 | 57* | 0 | 94
CC(C)C[C@H]1CN=C(Nc2ccccc2)N1CC1CCCCCC1 | -2 | 3 | -2 | -1 | 13 | 58* | -2 | 99
Cc1cc(N)ccc1-n1c(C)ccc1C | -9 | -14 | 10 | 6 | -24 | 3 | nt | nt

Screening data (PubChem)
